1 compound from ChEMBL document CHEMBL4382258, “Design and Optimization of Sulfone Pyrrolidine Sulfonamide Antagonists of Transient Receptor Potential Vanilloid-4 with in Vivo Activity in a Pulmonary Edema Model” (J Med Chem, 2018) can be followed below.

Data set [1] in a line: Permeability of the compound by PAMPA. In kind it is ADME. To be noted: read-out: permeability. Background: The PAMPA barrier holds no transporters, so it reflects passive diffusion.
Data set [2] is described as follows: Oral bioavailability in Sprague-Dawley rat at 2 mg/kg by LC/MS/MS analysis. The class given is ADME, organism-based. The note with it: in vivo.
Data set [3] in a line: Clearance adjusted for unbound fraction in Sprague-Dawley rat at 1 mg/kg, iv administered as 30 mins infusion by LC/MS/MS analysis. In kind it is ADME, organism-based. To be noted: in vivo, 0.5 h.
Data set [4] concerns the target Transient receptor potential cation channel subfamily V member 4 (Homo sapiens, UniProt Q9HBA0). In words: Antagonist activity at human TRPV4 expressed in BHK/AC9 cells assessed as inhibition of GSK634775-induced […] pre-incubated for 10 mins followed by agonist addition by Fluo-4-AM dye-based FLIPR assay. In kind it is cell-based.
Data set [5] in a line: Plasma concentration in Sprague-Dawley rat heart failure-induced pulmonary edema model at 0.21 ug/kg, iv bolus loading dose followed by 2.3 ug/kg/min, iv continuous infusion dose for 60 mins. In kind it is ADME, organism-based.
Data set [6] can be described thus: AUC (0 to t) in dog at 30 mg/kg, po. The class given is ADME, organism-based, Canis lupus familiaris. To be noted: in vivo.
Data set [7] has as its target Transient receptor potential cation channel subfamily M member 8 (Homo sapiens, UniProt Q7Z2W7). As to the kind of experiment: Antagonist activity at TRPM8 (unknown origin).
Data set [8] deals with Transient receptor potential cation channel subfamily M member 2 (Homo sapiens, UniProt O94759). As to the kind of experiment: Antagonist activity at TRPM2 (unknown origin).
Data set [9] in a line: AUC (0 to t) in rat at 2.4 mg/kg, po. In kind it is ADME, organism-based. The note with it: in vivo.
The target in data set [10] is Transient receptor potential cation channel subfamily V member 4 (Rattus norvegicus, UniProt Q9ERZ8). As to the kind of experiment: Antagonist activity at rat TRPV4 expressed in BHK/AC9 cells assessed as inhibition of GSK634775-induced […] pre-incubated for 10 mins followed by agonist addition by Fluo-4-AM dye-based FLIPR assay. In kind it is cell-based.

A short description of data set [11]: AUC (0 to t) in dog at 0.9 mg/kg, po. In kind it is ADME, organism-based, Canis lupus familiaris. The note with it: in vivo.
A short description of data set [12]: MRT in Sprague-Dawley rat at 1 mg/kg, iv or 2 mg/kg, po by LC/MS/MS analysis. The class given is ADME, organism-based. The note with it: in vivo.
A short description of data set [13]: Dose normalized AUC (0 to t) in rat at 98 mg/kg, po. To be noted: in vivo. The class given is ADME, organism-based.
Data set [14] deals with Transient receptor potential cation channel subfamily A member 1 (Homo sapiens, UniProt O75762). In words: Antagonist activity at TRPA1 (unknown origin).
The next data set concerns Rattus norvegicus. As to the kind of experiment: Reversal of heart failure-induced pulmonary edema in Sprague-Dawley rat assessed as inhibition of GSK1016790A-induced increase in lung wet weight to body weight ratio at 0.21 ug/kg, iv bolus loading dose followed by 2.3 ug/kg/min, iv continuous infusion dose for 60 mins prior to agonist administration relative to control. The class given is functional. A digest of the protocol: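 Rats given vehicle or antagonist by i.v. infusion, then agonist GSK1016790A i.v. at 10 µg/kg/min for 10 min (100 µg/kg total). Edema scored as wet lung weight/body weight ratio against naïve animals; inhibition computed from the agonist response; mean ± SEM.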

The nature of data set [15]: Clearance in Sprague-Dawley rat at 1 mg/kg, iv administered as 30 mins infusion by LC/MS/MS analysis. The class given is ADME, organism-based. To be noted: in vivo.
Data set [16] is described as follows: Dose normalized AUC (0 to t) in rat at 2.4 mg/kg, po. The class given is ADME, organism-based. The note with it: in vivo.
The nature of data set [17]: Plasma concentration in Sprague-Dawley rat heart failure-induced pulmonary edema model at 0.07 ug/kg, iv bolus loading dose followed by 0.8 ug/kg/min, iv continuous infusion dose for 60 mins. The class given is ADME, organism-based. To be noted: 7e-05 mg/kg.

Structures are written as SMILES. pIC50: −log10 of the molar value.

One may read the bioavailability as dose-corrected exposure relative to a reference, in per cent. Low readings indicate poor availability, high ones good availability. As usually defined, the pIC50 is −log10 of the IC50, conventionally taken in molar units. As a reminder, the AUC(0-t) is the area under the concentration-time curve up to a stated or last time point. A lower AUC(0-t) goes with less exposure. Usually MRT stands for the average time that molecules of a dose stay in the body. In general, clearance refers to the rate of elimination divided by the concentration. A low value points to a low capacity for elimination.

Sequence of Transient receptor potential cation channel subfamily A member 1 (O75762 whole entry, the tested form may be a part): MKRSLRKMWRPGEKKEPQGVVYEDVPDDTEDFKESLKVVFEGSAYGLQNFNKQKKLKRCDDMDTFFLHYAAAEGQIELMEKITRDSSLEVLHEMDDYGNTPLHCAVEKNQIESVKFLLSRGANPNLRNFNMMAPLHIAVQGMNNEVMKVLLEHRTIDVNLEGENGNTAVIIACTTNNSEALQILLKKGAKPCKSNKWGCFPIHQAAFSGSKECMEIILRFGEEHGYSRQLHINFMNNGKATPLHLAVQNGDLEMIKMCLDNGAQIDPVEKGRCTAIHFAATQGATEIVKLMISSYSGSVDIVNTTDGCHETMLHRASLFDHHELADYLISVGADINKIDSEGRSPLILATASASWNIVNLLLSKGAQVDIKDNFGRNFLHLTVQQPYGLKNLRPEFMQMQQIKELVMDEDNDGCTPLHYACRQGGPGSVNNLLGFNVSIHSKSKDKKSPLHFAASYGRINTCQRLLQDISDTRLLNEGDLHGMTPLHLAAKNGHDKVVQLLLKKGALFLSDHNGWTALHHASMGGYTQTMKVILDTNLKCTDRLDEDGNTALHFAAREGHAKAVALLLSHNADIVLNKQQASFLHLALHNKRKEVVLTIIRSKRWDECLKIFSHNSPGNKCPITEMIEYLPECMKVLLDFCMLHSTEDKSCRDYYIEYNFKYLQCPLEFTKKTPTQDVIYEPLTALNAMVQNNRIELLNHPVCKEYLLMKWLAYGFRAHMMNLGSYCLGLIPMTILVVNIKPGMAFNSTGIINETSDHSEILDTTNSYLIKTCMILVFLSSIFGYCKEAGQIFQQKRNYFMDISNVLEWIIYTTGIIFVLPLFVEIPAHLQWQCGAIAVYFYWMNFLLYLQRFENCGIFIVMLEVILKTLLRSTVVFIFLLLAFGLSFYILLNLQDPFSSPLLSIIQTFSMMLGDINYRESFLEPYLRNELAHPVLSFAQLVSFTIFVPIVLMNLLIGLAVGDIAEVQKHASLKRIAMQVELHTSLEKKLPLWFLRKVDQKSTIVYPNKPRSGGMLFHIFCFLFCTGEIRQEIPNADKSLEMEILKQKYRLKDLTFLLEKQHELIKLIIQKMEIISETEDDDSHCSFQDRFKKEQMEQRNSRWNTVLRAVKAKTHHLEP
Sequence of Transient receptor potential cation channel subfamily V member 4 (Rattus norvegicus, UniProt Q9ERZ8) (Q9ERZ8 whole entry): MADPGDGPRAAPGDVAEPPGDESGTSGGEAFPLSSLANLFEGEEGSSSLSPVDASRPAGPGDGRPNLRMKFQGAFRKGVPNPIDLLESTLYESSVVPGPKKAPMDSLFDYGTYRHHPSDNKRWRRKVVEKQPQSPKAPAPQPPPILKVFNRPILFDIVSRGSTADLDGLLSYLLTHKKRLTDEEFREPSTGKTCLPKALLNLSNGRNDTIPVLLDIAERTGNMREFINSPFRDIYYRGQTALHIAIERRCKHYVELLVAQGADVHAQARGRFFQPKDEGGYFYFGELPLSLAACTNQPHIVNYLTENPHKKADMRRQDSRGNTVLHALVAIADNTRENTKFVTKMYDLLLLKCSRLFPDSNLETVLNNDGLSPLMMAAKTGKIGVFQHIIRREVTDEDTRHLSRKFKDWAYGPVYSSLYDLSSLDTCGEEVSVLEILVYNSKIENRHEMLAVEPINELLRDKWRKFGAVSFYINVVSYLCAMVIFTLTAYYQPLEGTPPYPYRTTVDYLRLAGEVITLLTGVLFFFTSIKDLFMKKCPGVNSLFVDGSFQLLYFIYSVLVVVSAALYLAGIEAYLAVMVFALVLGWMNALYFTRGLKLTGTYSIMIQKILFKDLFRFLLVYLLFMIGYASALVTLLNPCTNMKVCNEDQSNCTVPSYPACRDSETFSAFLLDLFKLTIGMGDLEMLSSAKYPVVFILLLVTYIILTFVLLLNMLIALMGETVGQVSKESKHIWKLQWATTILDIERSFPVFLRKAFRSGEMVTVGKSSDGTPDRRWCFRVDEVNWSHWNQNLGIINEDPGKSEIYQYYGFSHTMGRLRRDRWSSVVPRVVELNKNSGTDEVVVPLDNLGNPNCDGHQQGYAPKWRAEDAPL
Sequence of Transient receptor potential cation channel subfamily M member 8 (Q7Z2W7 whole entry): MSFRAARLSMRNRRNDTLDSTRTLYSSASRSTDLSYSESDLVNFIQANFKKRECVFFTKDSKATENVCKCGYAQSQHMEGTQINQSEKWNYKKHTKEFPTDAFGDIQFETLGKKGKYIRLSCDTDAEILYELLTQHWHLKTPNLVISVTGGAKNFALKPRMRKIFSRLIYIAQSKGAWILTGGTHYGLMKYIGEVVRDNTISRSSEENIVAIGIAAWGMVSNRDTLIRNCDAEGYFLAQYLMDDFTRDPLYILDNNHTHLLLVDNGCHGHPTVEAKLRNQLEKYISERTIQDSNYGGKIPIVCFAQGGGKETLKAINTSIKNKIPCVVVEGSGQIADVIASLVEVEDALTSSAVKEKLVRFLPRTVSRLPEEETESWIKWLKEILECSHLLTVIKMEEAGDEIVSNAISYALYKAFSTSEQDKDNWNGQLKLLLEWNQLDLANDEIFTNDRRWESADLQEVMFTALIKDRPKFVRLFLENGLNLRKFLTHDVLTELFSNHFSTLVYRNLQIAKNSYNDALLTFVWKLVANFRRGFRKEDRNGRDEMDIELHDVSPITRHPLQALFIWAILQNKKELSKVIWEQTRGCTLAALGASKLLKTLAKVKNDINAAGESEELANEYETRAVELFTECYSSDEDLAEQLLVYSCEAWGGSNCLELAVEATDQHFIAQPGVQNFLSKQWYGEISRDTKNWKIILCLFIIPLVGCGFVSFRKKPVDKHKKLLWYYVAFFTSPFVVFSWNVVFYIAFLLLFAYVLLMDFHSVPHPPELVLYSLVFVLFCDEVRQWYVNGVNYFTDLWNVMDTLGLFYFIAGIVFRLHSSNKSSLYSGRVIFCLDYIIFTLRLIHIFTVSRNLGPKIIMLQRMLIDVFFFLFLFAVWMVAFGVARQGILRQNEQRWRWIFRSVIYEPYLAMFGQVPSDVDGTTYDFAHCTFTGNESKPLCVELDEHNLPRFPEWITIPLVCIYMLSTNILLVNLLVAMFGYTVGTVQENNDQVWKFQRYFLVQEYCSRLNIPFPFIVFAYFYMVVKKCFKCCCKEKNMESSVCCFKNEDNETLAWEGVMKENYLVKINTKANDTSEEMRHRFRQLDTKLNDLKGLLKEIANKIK
Sequence of Transient receptor potential cation channel subfamily V member 4 (Homo sapiens, UniProt Q9HBA0) (Q9HBA0 whole entry, the tested form may be a part): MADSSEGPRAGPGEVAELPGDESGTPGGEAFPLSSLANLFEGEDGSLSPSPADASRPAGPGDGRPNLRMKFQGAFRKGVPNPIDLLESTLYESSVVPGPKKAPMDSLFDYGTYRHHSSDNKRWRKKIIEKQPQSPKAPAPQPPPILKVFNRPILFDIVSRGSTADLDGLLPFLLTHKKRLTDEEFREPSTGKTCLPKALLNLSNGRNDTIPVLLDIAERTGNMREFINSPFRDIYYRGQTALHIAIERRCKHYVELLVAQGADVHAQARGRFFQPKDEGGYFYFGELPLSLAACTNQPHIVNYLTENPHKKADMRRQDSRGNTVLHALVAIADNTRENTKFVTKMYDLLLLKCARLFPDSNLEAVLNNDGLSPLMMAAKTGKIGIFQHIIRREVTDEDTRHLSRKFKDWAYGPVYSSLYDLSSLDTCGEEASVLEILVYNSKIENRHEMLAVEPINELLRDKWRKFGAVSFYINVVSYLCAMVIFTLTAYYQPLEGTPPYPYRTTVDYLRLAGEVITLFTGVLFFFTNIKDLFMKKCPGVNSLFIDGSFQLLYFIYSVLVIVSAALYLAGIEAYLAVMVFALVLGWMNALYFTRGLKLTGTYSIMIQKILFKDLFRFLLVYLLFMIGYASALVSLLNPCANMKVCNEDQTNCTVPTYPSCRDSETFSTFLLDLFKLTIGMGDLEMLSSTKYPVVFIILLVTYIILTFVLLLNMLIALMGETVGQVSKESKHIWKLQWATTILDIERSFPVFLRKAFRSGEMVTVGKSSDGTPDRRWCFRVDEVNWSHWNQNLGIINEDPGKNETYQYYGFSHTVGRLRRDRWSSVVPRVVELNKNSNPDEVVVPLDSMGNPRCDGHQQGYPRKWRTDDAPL

For the compound `N#Cc1ccc(S(=O)(=O)N2C[C@H](S(=O)(=O)c3ccc(Cl)cc3)[C@](O)(CO)C2)c(Cl)c1`, the Papp in data set [1] worked out at 35 ×10⁻⁶ cm/s. For the same compound, the bioavailability in data set [2] is 100%. In addition, the CL free in data set [3] came to 12 mL/min/kg. In addition, the pIC50 is 8.49 in data set [4]; less than 4.52 in data set [7]; less than 4.52 in [8]; 8.40 in [10]; less than 4.52 in data set [14]. Besides, the figures for the concentration at 1 h in [5] and in data set [17] were 152 nM and 52 nM, respectively. The results for the AUC(0-t) in [6], in data set [9] and in [11] were 90000 ng·h/mL, 1100 ng·h/mL and 2500 ng·h/mL, respectively. Also, the MRT in data set [12] came out at 1.6 h. For the same compound, the values for the AUCt/dose in data set [13] and in [16] were 0.4 kg·h/L and 0.5 kg·h/L, respectively. Besides, the “inhibition (INH)” value in the data set on Rattus norvegicus amounted to 99%. Moreover, the clearance in data set [15] turned out to be 49 mL/min/kg.
